Measured values from ChEMBL document CHEMBL4316633, “The Antiangiogenic Activity of Naturally Occurring and Synthetic Homoisoflavonoids from the Hyacinthaceae ( sensu APGII)” (J Nat Prod, 2019).
Activity calls are given as the source filed them. The calls are words filed in the database; no cut-off is given here.

Experiments:
[1] = Cytotoxicity against human Y79 cells assessed as reduction in cell number incubated for 44 hrs by alamar blue based fluorescence assay
[2] = Antiproliferative activity against human ARPE19 assessed as reduction in cell number incubated for 44 hrs by alamar blue based fluorescence assay; conditions: ARPE-19 cells
[3] = Cytotoxicity against human 92-1 cells assessed as reduction in cell number incubated for 44 hrs by alamar blue based fluorescence assay
[4] = Antiproliferative activity against HREC assessed as reduction in cell number incubated for 44 hrs by alamar blue based fluorescence assay; assay type: functional; conditions: Homo sapiens
[5] = Antiproliferative activity against HUVEC assessed as reduction in cell number incubated for 44 hrs by alamar blue based fluorescence assay; conditions: human, HUVEC cells
In short: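 Primary endothelial cells (HRECs, HUVECs; passage 5–8) in EGM-2; 2,500 cells seeded, 24 h at 37°C, 5% CO2, then compounds 0.5 nM–500 μM for 44 h. alamarBlue added 4 h, fluorescence ex 560/em 590 nm.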

Homo sapiens [6] = organism: Homo sapiens; assay: Antiangiogenic activity against HREC assessed as reduction in tube formation at 0.01 to 0.1 uM incubated for 8 hrs by matrigel based tube formation assay; assay type: functional
In short: (§1)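 HRECs (passage 5–8), 15,000 cells in EGM-2 medium, plated on Matrigel basement membrane coat with DMSO vehicle or graded compound concentrations; SH-11037 as positive control. Images taken after 8 h; tubule length quantified by Angiogenesis Analyzer macros and expressed relative to DMSO control. Mean ± SEM, n=3–6 wells, duplicate experiments; one-way ANOVA with Dunnett's test.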

Homo sapiens [7] = organism: Homo sapiens; assay: Antiangiogenic activity against HREC assessed as reduction in tube formation incubated for 8 hrs by matrigel based tube formation assay; assay type: functional; in short: as §1
Homo sapiens [8] = organism: Homo sapiens; assay: Antiangiogenic activity against HREC assessed as reduction in tube formation at 0.01 to 0.1 nM incubated for 8 hrs by matrigel based tube formation assay; assay type: functional; in short: as §1
Homo sapiens [9] = organism: Homo sapiens; assay: Antiangiogenic activity against HREC assessed as reduction in tube formation at 0.05 to 0.5 uM incubated for 8 hrs by matrigel based tube formation assay; assay type: functional; in short: as §1

SMILES | GI50 at 44 h [1] [µM] | GI50 at 44 h [2] [µM] | GI50 at 44 h [3] [µM] | GI50 [4] [µM] | GI50 at 44 h [5] [µM] | inhibition (Homo sapiens [6]) | inhibition (Homo sapiens [7]) | inhibition (Homo sapiens [8]) | inhibition (Homo sapiens [9])
COc1ccc(C[C@@H]2COc3c(OC)c(O)cc(O)c3C2=O)cc1 | > 100 | > 100 | > 100 | > 100 |  |  |  |  | 
COc1c(O)cc(O)c2c1OC/C(=C\c1ccc(O)cc1)C2=O | > 100 |  | > 100 | 40 | > 100 |  |  |  | 
COc1c(O)cc(O)c2c1OC[C@@H](Cc1ccc(O)cc1)C2=O | > 100 | > 100 | > 100 | 64 to 100 | > 100 |  |  |  | 
COc1ccc(C[C@]2(O)COc3cc(O)cc(O)c3C2=O)cc1 | > 100 | > 100 | > 100 | 74 |  |  |  |  | 
COc1cc2c(cc1O)C[C@]21COc2cc(O)cc(O)c2C1=O | > 100 |  | > 100 | > 100 | > 100 |  |  |  | 
COc1cc(O)c2c(c1)OC[C@]1(Cc3c1cc(OC)c(OC)c3OC)C2=O | > 100 |  | > 100 | > 100 | > 100 |  |  |  | 
COc1cc(O)cc2c1C(=O)/C(=C/c1ccc(O)c(O)c1)CO2 | > 100 |  | > 100 | > 100 | > 100 |  |  |  | 
COc1c(O)cc2c(c1O)C(=O)[C@H](Cc1ccc(O)cc1)CO2 | > 100 |  | > 100 | > 100 | > 100 |  |  |  | 
COc1ccc(C[C@H]2COc3cc(OC(C)=O)cc(OC(C)=O)c3C2=O)cc1O | > 100 |  | > 100 | > 100 | 92 |  |  |  | 
COc1cc2c(cc1O)C[C@]21COc2cc(OC(C)=O)cc(O)c2C1=O | > 100 |  | > 100 | > 100 | > 100 |  |  |  | 
COc1cc(O)cc(OC)c1C(=O)/C=C/c1ccc(O)cc1 | > 100 |  |  | > 100 | > 100 |  |  |  | 
COc1c(O)cc2c(c1O)C(=O)/C(=C/c1ccc(O)c(O)c1)CO2 | > 100 | > 100 | > 100 | > 100 |  |  |  |  | 
COc1ccc(CC2COc3cc(OC)c(OC)c(OC)c3C2=O)cc1O (racemic) | > 100 | > 100 | > 100 | 0.21 |  |  |  |  | 
COc1ccc2c(c1OC)OC/C(=C\c1ccc(SC)cc1)C2=O | 11 | > 100 | > 100 | 3.6 |  |  |  |  | 
O=Cc1ccc(O)cc1 [4-HYDROXYBENZALDEHYDE] | > 100 |  | > 100 | > 100 | > 100 |  |  |  | 
CC(=O)Oc1cc(C[C@H]2COc3cc(O)cc(O)c3C2=O)ccc1O | > 100 |  | > 100 | > 100 | > 100 |  |  |  | 
COc1cc2c(cc1O)C[C@]21COc2cc(OC(C)=O)cc(OC(C)=O)c2C1=O | > 100 |  | > 100 | > 100 | > 100 |  |  |  | 
COc1ccc(C[C@@H]2COc3cc(O)cc(O)c3C2=O)cc1 | > 100 |  | > 100 | > 100 | > 100 |  |  |  | 
O=C1c2c(O)cc(O)cc2OC[C@H]1Cc1ccc(O)c(O)c1 | > 100 |  | > 100 | > 100 | > 100 |  |  |  | 
COc1ccc(C[C@]2(O)COc3cc(OC)cc(O)c3C2=O)cc1 | > 100 | > 100 | > 100 | 64 |  |  |  |  | 
COc1cc(O)cc2c1C(=O)[C@H](Cc1ccc(O)cc1)CO2 | > 100 |  | > 100 | > 100 | > 100 |  |  |  | 
COc1ccc(C[C@@H]2COc3cc(OC)c(OC)c(OC)c3C2=O)cc1O | 85 | > 100 | > 100 | 0.035 |  | Active |  |  | 
O=C1CCOc2cc(O)cc(O)c21 | > 100 |  | > 100 | > 100 | > 100 |  |  |  | 

SMILES | GI50 at 44 h [1] [µM] | GI50 at 44 h [2] [µM] | GI50 at 44 h [3] [µM] | GI50 [4] [µM] | GI50 at 44 h [5] [µM] | inhibition (Homo sapiens [6]) | inhibition (Homo sapiens [7]) | inhibition (Homo sapiens [8]) | inhibition (Homo sapiens [9])
O=C1/C(=C/c2ccc(O)cc2)COc2cc(O)cc(O)c21 | > 100 | > 100 | > 100 | 60 |  |  |  |  | 
COc1cc2c(cc1O)[C@@]1(COc3cc(O)cc(O)c3C1=O)C2 | > 100 |  | > 100 | > 100 | > 100 |  |  |  | 
COc1cc(O)cc2c1C(=O)[C@H](Cc1ccc(O)c(O)c1)CO2 | 25 |  | > 100 | > 100 | 14 |  |  |  | 
COc1ccc(/C=C2\COc3cc(OC)c(OC)c(OC)c3C2=O)cc1O | 23 | 1.3 | 8.2 | 2.2 |  |  |  |  | 
O=C1/C(=C/c2ccc(O)c(O)c2)COc2cc(O)cc(O)c21 | > 100 | > 100 | > 100 | > 100 |  |  |  |  | 
O=C1c2c(O)cc(O)cc2OC[C@H]1Cc1ccc(O)cc1 | > 100 |  | > 100 | > 100 | > 100 |  |  |  | 
COc1ccc(/C=C2\COc3cc(OC(C)=O)c(O)c(O)c3C2=O)cc1OC(C)=O | 29 |  | 69 | 16 | 11 |  | Dose-dependent effect |  | 
COc1ccc(CC2(O)COc3cc(O)cc(O)c3C2=O)cc1 (configuration not stated) | > 100 |  | > 100 | > 100 | > 100 |  |  |  | 
COc1ccc(/C=C2\COc3cc(OC(C)=O)cc(O)c3C2=O)cc1O | 58 |  | 67 | 18 | 26 |  | Dose-dependent effect |  | 
COc1cc(OC(C)=O)cc2c1C(=O)/C(=C/c1ccc(OC(C)=O)cc1)CO2 | > 100 |  | > 100 | 96 | 43 |  |  |  | 
COc1ccc(CC2COc3cc(OC)c(OC)c(OC)c3C2)cc1O (racemic) | 18 | 0.00034 | 52 | 0.00023 |  |  |  | Active | 
COc1ccc(/C=C2\COc3c(OC)c(O)cc(O)c3C2=O)cc1 | > 100 | > 100 | > 100 | > 100 |  |  |  |  | 
O=C1c2c(O)cc(O)cc2OC[C@]12Cc1cc3c(cc12)OCO3 | > 100 |  | > 100 | > 100 | > 100 |  |  |  | 
COc1cc(OC)c2c(c1)OC/C(=C\c1ccc(SC)cc1)C2=O | 2 | 48 | > 100 | 2.5 |  |  |  |  | 
CC(=O)Oc1cc(O)cc2c1C(=O)/C(=C/c1ccc(O)c(O)c1)CO2 | 2.5 |  | > 100 | 1.4 | 5 |  | Dose-dependent effect |  | 
COc1c(O)cc2c(c1O)C(=O)[C@H](Cc1ccc(O)c(O)c1)CO2 | > 100 | > 100 | > 100 | > 100 |  |  |  |  | 
CCOc1ccc(C(=O)/C=C/c2ccc(OC)c(OC)c2)c(O)c1C | > 100 | > 100 | > 100 | 3.9 |  |  |  |  | Active
COc1ccc(/C=C2\COc3cc(OC)c(OC)c(O)c3C2=O)cc1O | 2.4 | 4.8 | > 100 | 0.26 |  |  |  |  | Active
COc1ccc(/C=C2\COc3cc(O)c(O)c(O)c3C2=O)cc1O | 23 |  | > 100 | 17 | 41 |  |  |  | 
COc1c(O)c(OC)c2c(c1O)OC[C@@H](Cc1ccc(O)cc1)C2=O | > 100 | > 100 | > 100 | > 100 |  |  |  |  | 
COc1cc2c(c(OC)c1OC)C(=O)/C(=C/c1ccc(Cl)c(O)c1)CO2 | 13 | 0.73 | 3.6 | 0.11 |  |  |  |  | 
COc1cc(O)c2c(c1)OC[C@]1(Cc3c1cc(OC)c(OC)c3O)C2=O | > 100 |  | > 100 | > 100 | > 100 |  |  |  | 
